Drawing on ChEMBL document CHEMBL1145867, “Muraymycins, novel peptidoglycan biosynthesis inhibitors: synthesis and SAR of their analogues” (2003), this text covers Inhibitory activity and MIC for four molecules.

Test [1] is described as follows: The inhibitory activity of compound against MraY or MurG at 50 ug/mL; Inhibit.
The next test has as its system Morganella morganii. Put plainly: In vitro antimicrobial activity against Morganella morganii GC 4531. The format is functional. An outline of the steps: (§1)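 Broth microdilution per NCCLS guidance. Serial dilutions of each agent in microtiter plates are inoculated with each organism to 10⁵ CFU/mL and incubated 18–22 h at 35 C in ambient air. MIC is the lowest concentration giving complete growth inhibition, judged by the unaided eye.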

A further test concerns Klebsiella pneumoniae. Put plainly: In vitro antimicrobial activity against Klebsiella pneumoniae GC 4534. The format is functional. An outline of the steps:
as §1

Test [2] relates to Enterococcus faecalis. Put plainly: In vitro antimicrobial activity against Enterococcus faecalis GC 2242. The format is functional. The method in brief:
as §1

The test system of test [3] is Escherichia coli. Put plainly: In vitro antimicrobial activity against Escherichia coli GC 4559. In kind it is functional. An outline of the steps:
as §1

The test system of test [4] is Staphylococcus aureus. As to the kind of experiment: In vitro antimicrobial activity against Staphylococcu aureus GC 4536. In kind it is functional. The method in brief: as §1
Test [5] relates to Pseudomonas aeruginosa. As to the kind of experiment: In vitro antimicrobial activity against Pseudomonas aeruginosa GC 4532. In kind it is functional. An outline of the steps: as §1
The test system of test [6] is Enterococcus faecalis. Put plainly: In vitro antimicrobial activity against Enterococcus faecalis GC 4555. The format is functional. The method in brief: as §1
Test [7] has as its system Staphylococcus sp. As to the kind of experiment: In vitro antimicrobial activity against CNS GC 4547. The format is functional. The method in brief:
as §1

The next test concerns Enterococcus sp. Put plainly: In vitro antimicrobial activity against Enterococci. In kind it is functional. The method in brief: as §1
Test [8] relates to Staphylococcus aureus. Put plainly: In vitro antimicrobial activity against Staphylococcu aureus GC 2216. The format is functional. The method in brief:
as §1

Test [9] in a line: The inhibitory activity of compound against MraY or MurG at 25 ug/mL; Inhibit.
In another test the test system is Bacteria. As to the kind of experiment: In vitro antimicrobial activity against gram-negative organisms (10). The format is functional. The method in brief: as §1
In test [10] the test system is Escherichia coli. Put plainly: In vitro antimicrobial activity against Escherichia coli GC 2214. In kind it is functional. An outline of the steps:
as §1

The next test deals with Serratia marcescens. Put plainly: In vitro antimicrobial activity against Serratia marcescens GC 4077. The format is functional. The method in brief: as §1
The nature of test [11]: The inhibitory activity of compound against MraY or MurG at 6.25 ug/mL; No Inhibition.
Test [12] in a line: The inhibitory activity of compound against MraY or MurG at 12.5 ug/mL; Inhibit.
The test system of test [13] is Pseudomonas aeruginosa. As to the kind of experiment: In vitro antimicrobial activity against Pseudomonas aeruginosa GC 2214. The format is functional. An outline of the steps:
as §1

Test [14] relates to Escherichia coli. As to the kind of experiment: In vitro antimicrobial activity against Escherichia coli GC 3226. In kind it is functional. The method in brief: as §1
Test [15] has as its system Enterococcus faecalis. Put plainly: In vitro antimicrobial activity against Enterococcus faecalis GC 842. The format is functional. An outline of the steps: as §1
For test [16], the system named is Escherichia coli. Put plainly: In vitro antimicrobial activity against Escherichia coli GC 4560. The format is functional. An outline of the steps: as §1
In the next test the test system is Candida albicans. Put plainly: In vitro antimicrobial activity against Candida albicans GC 3066. The format is functional. The method in brief:
as §1

In test [17] the test system is Staphylococcus aureus. As to the kind of experiment: In vitro antimicrobial activity against Staphylococcu aureus GC 1131. In kind it is functional. The method in brief: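 Broth dilution per NCCLS recommendations. Serial dilutions in microtiter plates inoculated to 10⁵ CFU/mL, then incubated 18–22 h at 35 C in ambient air. MIC taken as the lowest concentration giving complete growth inhibition by unaided eye.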

The test system of test [18] is Staphylococcus sp. Put plainly: In vitro antimicrobial activity against CNS GC 4538. In kind it is functional. The method in brief: as §1
Test [19] in a line: The inhibitory activity of compound against MraY or MurG at 100 ug/mL; Inhibit.
The next test deals with Enterobacter cloacae. Put plainly: In vitro antimicrobial activity against Enterobacter cloacae GC 3783. The format is functional. The method in brief:
as §1

Test [20] has as its system Staphylococcus sp. As to the kind of experiment: In vitro antimicrobial activity against Staphylococci. In kind it is functional, staphyl ococcus species. An outline of the steps: as §1
A short description of test [21]: The inhibitory activity of compound against MraY or MurG at 100 ug/mL;Inhibit.
Test [22] is described as follows: The inhibitory activity of compound against MraY or MurG at 12.5 ug/mL; No Inhibition.
Test [23] can be described thus: The inhibitory activity of compound against MraY or MurG at 25 ug/mL; No Inhibition.
Test [24] is described as follows: The inhibitory activity of compound against MraY or MurG at 6.25 ug/mL; Inhibit.
Where [25] appears, read: Staphylococcus sp., read-out: MIC.

Values after ≈ are worked out from the molar mass of the structure shown. Active and inactive are the calls of the source. No cut-off for these calls is given here.

`CC(C)C(O)[C@@H](N)C(=O)NCCCN[C@H](C(=O)OC(C)(C)C)[C@@H](O)C1O[C@@H](n2ccc(=O)[nH]c2=O)[C@H](O[Si](C)(C)C(C)(C)C)[C@@H]1O[Si](C)(C)C(C)(C)C` (some centres undefined): the Inhibitory activity entry in test [1], in test [9], in test [12] and in [19] was “Inhibit” throughout. Further, the MIC is 128 µg/mL (≈ 162 µM) against Morganella morganii; 128 µg/mL (≈ 162 µM) against Klebsiella pneumoniae; 2 µg/mL (≈ 2.54 µM) against Enterococcus faecalis [2]; over 128 µg/mL against Escherichia coli [3]; 1 µg/mL (≈ 1.27 µM) against Staphylococcus aureus [4]; 128 µg/mL (≈ 162 µM) against Pseudomonas aeruginosa [5]. For the same molecule, the MIC in the test with Enterococcus faecalis [6] was 2 µg/mL (≈ 2.54 µM); in the test on Staphylococcus sp. [7] it was 2 µg/mL (≈ 2.54 µM); with Enterococcus sp., 2 µg/mL (≈ 2.54 µM); with Staphylococcus aureus [8], 2 µg/mL (≈ 2.54 µM); against Bacteria it was over 128 µg/mL; against Escherichia coli [10], 128 µg/mL (≈ 162 µM). For the same molecule, the MIC was 128 µg/mL (≈ 162 µM) against Serratia marcescens; over 128 µg/mL against Pseudomonas aeruginosa [13]; over 128 µg/mL in the test with Escherichia coli [14]; 2 µg/mL (≈ 2.54 µM) with Enterococcus faecalis [15]; 32 µg/mL (≈ 40.6 µM) in the test with Escherichia coli [16]; 32 µg/mL (≈ 40.6 µM) against Candida albicans. Moreover, the MIC in the test with Staphylococcus aureus [17] was found to be 1 µg/mL (≈ 1.27 µM); in the test on Staphylococcus sp. [18], 2 µg/mL (≈ 2.54 µM); with Staphylococcus sp. [18] (setting [25]), 1 µg/mL (≈ 1.27 µM); against Enterobacter cloacae, 128 µg/mL (≈ 162 µM); against Staphylococcus sp. [20], 1 µg/mL (≈ 1.27 µM). The Inhibitory activity result in [11] was “inactive”.
For the molecule `COc1ccc(Cn2c(=O)ccn([C@@H]3OC([C@H](O)[C@H](NCCCNC(=O)[C@H](N)CC(C)C)C(=O)OC(C)(C)C)[C@@H](O[Si](C)(C)C(C)(C)C)[C@H]3O[Si](C)(C)C(C)(C)C)c2=O)cc1` (some centres undefined), the Inhibitory activity entry in test [21], in [1] and in test [9] was “Inhibit” each time. For the same molecule, the Inhibitory activity result in [22] and in [11] was “inactive” throughout. The MIC with Enterococcus sp. is 4 µg/mL (≈ 4.48 µM); in the test on Bacteria, over 128 µg/mL; in the test with Staphylococcus sp. [20], 4 µg/mL (≈ 4.48 µM).
As to `COc1ccc(Cn2c(=O)ccn([C@@H]3OC([C@H](O)[C@H](NCCCNC(=O)[C@H](N)CCCCNC(=O)OCc4ccccc4)C(=O)OC(C)(C)C)[C@@H](O[Si](C)(C)C(C)(C)C)[C@H]3O[Si](C)(C)C(C)(C)C)c2=O)cc1` (some centres undefined), the Inhibitory activity result in test [1] and in [19] was “Inhibit” in each case. Moreover, the MIC against Morganella morganii was 128 µg/mL (≈ 123 µM); against Klebsiella pneumoniae it was over 128 µg/mL; with Enterococcus faecalis [2] it was 8 µg/mL (≈ 7.68 µM); in the test on Escherichia coli [3], over 128 µg/mL; in the test on Staphylococcus aureus [4], 8 µg/mL (≈ 7.68 µM); in the test on Pseudomonas aeruginosa [5], over 128 µg/mL. Moreover, the MIC against Enterococcus faecalis [6] is 8 µg/mL (≈ 7.68 µM); against Staphylococcus sp. [7], 16 µg/mL (≈ 15.4 µM); against Enterococcus sp., 8 µg/mL (≈ 7.68 µM); in the test with Staphylococcus aureus [8], 8 µg/mL (≈ 7.68 µM); against Bacteria it was 128 µg/mL (≈ 123 µM); in the test with Escherichia coli [10], 128 µg/mL (≈ 123 µM). For the same molecule, the MIC against Serratia marcescens is 128 µg/mL (≈ 123 µM); in the test with Pseudomonas aeruginosa [13] it was over 128 µg/mL; in the test on Escherichia coli [14], 128 µg/mL (≈ 123 µM); in the test on Enterococcus faecalis [15], 8 µg/mL (≈ 7.68 µM); against Escherichia coli [16] it was 8 µg/mL (≈ 7.68 µM); in the test on Candida albicans it was over 128 µg/mL. In addition, the MIC in the test with Staphylococcus aureus [17] is 4 µg/mL (≈ 3.84 µM); against Staphylococcus sp. [18], 8 µg/mL (≈ 7.68 µM); with Staphylococcus sp. [18] (setting [25]) it was 8 µg/mL (≈ 7.68 µM); in the test with Enterobacter cloacae it was over 128 µg/mL; in the test on Staphylococcus sp. [20], 4 µg/mL (≈ 3.84 µM). Also, the Inhibitory activity result in test [23], in [22] and in test [11] was “inactive” in each case.
With `COC1C(O)[C@@H](OC(C(NCCCNC(=O)[C@H](NC(=O)[C@@H](NC(=O)N[C@H](C(=O)O)C(C)C)C2CCN=C(N)N2)C(O)C(C)C)C(=O)O)[C@H]2O[C@@H](n3ccc(=O)[nH]c3=O)[C@H](O)[C@@H]2O)O[C@H]1CN` (some centres undefined), the Inhibitory activity result in test [1], in test [24], in test [9], in test [12] and in [19] was “Inhibit” throughout.
